# Screens deposited in PubChem BioAssay by several laboratories.
# ATG4B inh – blocks human ATG4B protease cleavage of LC3 substrate | inhibition, % at 8.33 µM | Q9Y4P1 | 340,000 compounds, 0.51% hits | ATG4B cleavage of LC3-PLA2, NBD-HPC fluorescence, 1 h; in the data active means inhibition above about 40%
# MEKK2 mut-MEK5 – signal of MEK5 binding to mutant human MEKK2 PB1 domain; bead flow cytometry, Alexa488-MEK5 binding to MEKK2 mutant; percent response, % at 10 µM; 290,000 compounds, 0.35% hits; in the data active means percent response above about 24%, passing the limit was not always enough
# Dynein transport – dynein cargo transport inhibition. 3617.4 mouse cells, GR-EGFP nuclear translocation imaging; test concentration mostly 20 µM; stimulated with dexamethasone, 1 µM; stronger effect = lower value. z-score, hits read low. 220,000 compounds, 0.47% hits. AID 1381;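 active means plate z-score of nuclear minus cytoplasmic receptor signal below a set negative limit, without overly bright fluorescence or cell loss, cut at about -3.5 in these data, passing the limit was not always enough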;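 further: z-score of nuclear minus cytoplasmic ring GR-EGFP intensity difference per well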
#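 medium = tetracycline-free induction medium containing charcoal-stripped FBS | also added = 1.0 µM final dexamethasone stimulus | schedule = 48 h induction, 1 h compound, 30 min dex at 37 °C | technique = fixed, Hoechst-stained cells imaged at 10x for EGFP | measure = GR-EGFP nuclear translocation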
# MEKK2wt PB1 HTS – raises or lowers MEK5 binding to wildtype human MEKK2 PB1 domain; binding response (% of control), % at 10 µM; AID 1531; Q9Y2U5; bead flow cytometry, Alexa488-MEK5 binding to MEKK2 WT; actives lie on both sides; 290,000 compounds, 1.1% hits; in the data active means binding response below about 67% or above about 130%
# MEKK3 PB1 HTS – MEKK3-MEK5 PB1 interaction, increase or decrease. Q99759. bead-based flow cytometry, Alexa488-MEK5 binding to MEKK3; actives lie on both sides; 0 = blocked by unlabeled MEK5, 100 = vehicle. binding response (% of control), % at 10 µM. 290,000 compounds, 1.4% hits;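 active means binding response more than 3 SD above or below the average of its plate-row segment, actives on both sides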;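 further: Alexa488 bead fluorescence after subtracting the streptavidin-only scavenger bead signal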
# Target sequence (Q99759 whole entry, looked up): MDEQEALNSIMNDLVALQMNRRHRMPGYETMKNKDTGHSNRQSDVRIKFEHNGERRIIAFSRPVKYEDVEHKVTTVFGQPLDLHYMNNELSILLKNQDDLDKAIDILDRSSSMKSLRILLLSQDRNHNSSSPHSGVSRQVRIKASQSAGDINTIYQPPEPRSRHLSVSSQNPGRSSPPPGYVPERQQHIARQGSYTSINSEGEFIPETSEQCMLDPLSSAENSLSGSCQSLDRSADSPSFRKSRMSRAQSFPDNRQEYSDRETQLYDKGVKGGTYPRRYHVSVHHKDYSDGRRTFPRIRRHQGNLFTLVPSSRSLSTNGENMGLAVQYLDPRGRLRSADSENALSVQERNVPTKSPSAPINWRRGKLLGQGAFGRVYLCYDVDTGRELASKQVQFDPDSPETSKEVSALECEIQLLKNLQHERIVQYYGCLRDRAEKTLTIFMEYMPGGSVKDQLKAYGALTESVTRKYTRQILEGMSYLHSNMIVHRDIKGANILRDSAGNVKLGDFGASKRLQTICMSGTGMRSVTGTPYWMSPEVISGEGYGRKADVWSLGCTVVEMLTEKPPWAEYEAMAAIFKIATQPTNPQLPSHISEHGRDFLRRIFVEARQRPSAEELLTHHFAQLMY
# B2AR ag – human beta-2 adrenergic receptor agonism by FAP | Am2.2-beta2AR cells, FAP receptor internalization, flow cytometry | 340,000 compounds, 0.43% hits | P07550 | response, % (no concentration beside the values) | AID 504454;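 active means response above a set limit, near 3 SD of response in nonfluorescent compounds, cut at about 42% in these data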
# Beta2AR ag CP1 – agonists of human beta-2 adrenergic receptor; shares compounds with B2AR ag; percent response (surface receptor), % at 10 µM; 1,100 compounds, 25% hits; Am2.2-beta2AR cells, FAP surface receptor, flow cytometry; stronger effect = lower value;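 active means surface receptor percent response at or below 58%, roughly 3 SD from nonfluorescent compounds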
# FAP fluor counter – fluorescence artifact in beta-2AR agonist FAP counterscreen | shares compounds with B2AR ag | Am2.2 cells, FAP fluorogen flow cytometry; stronger effect = lower value | calls only at 10 µM | 1,100 tested, under 10 active | AID 588765;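 active means percent response below a set limit in fluorescence channel 1 and below 50% in channel 8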
# * = called active by the depositor; i = inactive; / = no result given. An excerpt weighted towards active compounds, which were near 2.9% of everything screened.
SMILES,ATG4B inh,MEKK2 mut-MEK5,Dynein transport,MEKK2wt PB1 HTS,MEKK3 PB1 HTS,B2AR ag,Beta2AR ag CP1,FAP fluor counter
O=C(Nc1cnn(Cc2c(Cl)cccc2Cl)c1)C(c1ccccc1)c1ccccc1,2,9,-0.17,109,104,43*,93,i
COc1cccc(/C=C/C(=O)N(C)CC(=O)Nc2ccc(Cl)c(C(F)(F)F)c2)c1,4,/,/,/,/,0,/,/
CC(C)(C)OC(=O)N1CCN(c2ccc(NC(=O)c3ccco3)cc2)CC1,0,5,/,97,101,-24,/,/
Oc1ccc(/C=N/Nc2cc(N3CCCC3)nc(N3CCCC3)n2)cc1,-3,11,0.36,117,120,13,/,/
COc1ccc(CCn2c(=O)[nH]c3cc(C(=O)NCCN4CCOCC4)ccc3c2=O)cc1OC,-5,/,-0.21,/,/,69*,/,i
COc1ccc(OC(C)C(=O)NC(C)c2ccccc2)cc1 (stereo not drawn),2,-2,/,96,96,-3,/,/
CCCCc1ccc(NS(=O)(=O)c2cccc(C(=O)N3CCNC(=O)C3)c2)cc1,-11,/,/,/,/,-4,/,/
CN(Cc1cccc(Cl)c1Cl)C(=O)c1cccc(S(=O)(=O)N2CCN(Cc3ccccc3)CC2)c1,20,11,/,114,110,7,/,/
CC(C)Cc1nnc(NC(=O)Nc2ccccc2)s1,2,-8,-0.62,86,95,-9,/,/
Cc1ccc(F)cc1NCC(=O)Nc1ccc(Br)cc1,-6,-4,1.6,109,94,80*,110,i
O/N=C/c1cccc[n+]1CCCCCC[n+]1ccccc1/C=N/O,-7,2,/,104,103,-5,/,/
COc1ccc(-c2nn(-c3ccccc3)cc2C(=O)O)cc1N,-2,4,/,111,109,-4,/,/
CC(C)c1nc2oc3c(N(C)CCO)ncnc3c2c2c1CCC2,-3,-14,-0.68,97,92,-10,148,i
CC(=O)Nc1ccc(NC(=O)CSc2ncc(C(=O)Nc3ccc(F)cc3)c(=O)n2C)cc1,2,/,/,/,/,1,/,/
CCCCN(C(=O)c1ccc(NC(=O)C(C)C)cc1)c1ccccc1,4,4,-0.66,106,104,95*,20*,i
CCOc1ccccc1-c1nc(CN2CCCN(C(=O)c3ccco3)CC2)c(C)o1,9,7,/,110,99,-13,/,/
CCOC(=O)CSc1nnc(CNc2ccc(Cl)cc2)n1-c1ccccc1,-1,1,-1.1,99,100,108*,99,i
COc1ccccc1C(=O)N/C(=C/c1ccc(Br)cc1)C(=O)N1CCCC1,11,5,-1.3,98,100,-3,/,/
C=CCn1c(SCc2ccc(F)cc2)nnc1-c1sc2nc(C)cc(C)c2c1N,4,-10,-0.94,94,93,109*,28*,i
O=C1CC(c2ccccc2)(c2ccccc2)c2ccccc21,18,/,/,/,/,59*,39*,i
COc1ccc(C(C)=O)cc1CC(=O)N(Cc1ccccc1)c1ccccc1,2,3,/,103,106,45*,58,i
O=C(Nc1cc(NC(=O)c2ccccc2F)ccc1Cl)c1ccccc1,4,0,/,98,100,-29,/,/
O=C(OCC(=O)N1CCCC1)c1ccccc1C(=O)c1ccccc1,-55,/,/,/,/,5,118,i
COc1ccc(N2CCN(C(=O)CN(C)S(=O)(=O)c3cc(C)ccc3OC)CC2)cc1,-3,0,0.61,102,102,4,91,i
COc1cc(NC(=O)c2ccc3c(c2)OCO3)ccc1NC(=O)c1ccco1,2,3,-0.42,99,108,-1,112,i
SMILES,ATG4B inh,MEKK2 mut-MEK5,Dynein transport,MEKK2wt PB1 HTS,MEKK3 PB1 HTS,B2AR ag,Beta2AR ag CP1,FAP fluor counter
O=C(Nn1cnc2ccccc2c1=O)c1ccccc1[N+](=O)[O-],-8,-2,0.11,93,95,-3,/,/
COc1ccccc1-c1cc(-c2ccccc2)nc(SC(C(N)=O)c2ccccc2)c1C#N (stereo not drawn),5,-4,-0.59,93,90,-2,/,/
O=C(OCc1ccccc1)N1CCC2CC1c1cc(-c3ccc4c(c3)OCO4)ccc12 (stereo not drawn),9,/,/,/,/,4,/,/
COc1ccc(C(=O)Nc2nc3cc4c(cc3s2)OCCO4)c(OC)c1,10,-5,-0.19,96,96,54*,101,i
CN=c1scc(-c2cccs2)n1/N=C/c1ccccc1O,24,-3,1,102,101,-6,/,/
O=C(Nc1cccc2ccccc12)N(CCO)C1CCS(=O)(=O)C1 (stereo not drawn),-6,-8,/,95,97,-1,/,/
CC(=O)Nc1ccc(Nc2cc(C(C)C)nc3c(-c4ccccc4)c(C)nn23)cc1,6,-15,0.42,106,96,52*,67,i
COc1ccccc1C(=O)NNC(=O)c1cccc(C)c1,-2,3,/,111,106,-10,/,/
Oc1ccccc1C(Nc1nccs1)c1ccc2cccnc2c1O (stereo not drawn),8,-1,0.62,98,103,8,/,/
COc1ccc(C(=O)C(CCC(CNC(C)(C)C)C(=O)c2ccc(OC)cc2)CNC(C)(C)C)cc1 (stereo not drawn),0,27,-2.1,117,99,54*,80,i
CCN(CC)CCNC(=O)c1cn(-c2ccccc2)nc1-c1cccs1,1,/,-0.24,/,/,-16,/,/
COc1ccc(Cn2nc(-c3ccccc3)c(N3CCCCC3)cc2=O)cc1,6,-8,0.7,89,96,108*,38*,i
COc1cccc(OC)c1OCC(O)CN1CCN(c2ccccc2)CC1 (stereo not drawn),3,-8,0.82,97,95,48*,126,i
CCC(NC(C)C)C(O)c1ccc(O)c(O)c1 (stereo not drawn),-1,3,0.15,93,89,19,42*,i
CC(C)c1ccc(C(C)NCCS(=O)(=O)c2ccc(Cl)cc2)cc1 (stereo not drawn),1,9,/,108,102,-4,/,/
CCS(=O)(=O)c1ccc2oc(SCC(=O)c3c(N)n(C4CC4)c(=O)[nH]c3=O)nc2c1,-1,/,/,/,/,-4,/,/
COc1ccc(NC(=O)c2cc(C)nc3ccccc23)c(OC)c1,-15,-2,0.028,93,100,0,/,/
